Source: ChEMBL document CHEMBL4043300, “2 H-1,2,3-Triazole-Based Dipeptidyl Nitriles: Potent, Selective, and Trypanocidal Rhodesain Inhibitors by Structure-Based Design” (J Med Chem, 2018)
≈ marks a conversion by molar mass, not a printed value.

Columns and labels:
[1] = Octanol-water intrinsic distribution co-efficient, log D of the compound at 100 uM at pH 7.4 after 16 to 22 hrs by CAMDIS assay; format: physicochemical
How it was run: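 Octanol/aqueous buffer (pH 7.4) intrinsic distribution coefficient measured in the CAMDIS carrier-mediated distribution system.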

[2] = Solubility of the compound at pH 6.5 by LYSA; format: physicochemical; details: buffer
How it was run: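 Lyophilization solubility assay at pH 6.5.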

Rhodesain = Rhodesain (Trypanosoma brucei rhodesiense, UniProt Q95PM0); test: Inhibition of Trypanosoma brucei rhodesiense rhodesain using Cbz-Phe-Arg-AMC as substrate by fluorimetric method
Chain of Rhodesain (Q95PM0 whole entry): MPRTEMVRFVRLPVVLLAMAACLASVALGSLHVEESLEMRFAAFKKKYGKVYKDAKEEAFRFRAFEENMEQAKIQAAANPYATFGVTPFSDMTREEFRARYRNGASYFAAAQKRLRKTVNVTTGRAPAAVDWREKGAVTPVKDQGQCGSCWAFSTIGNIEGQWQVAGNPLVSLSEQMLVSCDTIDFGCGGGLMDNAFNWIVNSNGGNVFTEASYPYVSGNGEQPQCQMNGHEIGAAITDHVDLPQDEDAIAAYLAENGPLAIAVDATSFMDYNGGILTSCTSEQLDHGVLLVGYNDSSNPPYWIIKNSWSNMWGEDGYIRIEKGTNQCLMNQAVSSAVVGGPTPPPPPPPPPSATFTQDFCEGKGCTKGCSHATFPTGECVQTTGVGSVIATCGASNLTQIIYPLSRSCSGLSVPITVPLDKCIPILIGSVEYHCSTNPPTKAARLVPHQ
How it was run: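 Fluorescence-based assay run at 25 °C in 50 mM sodium acetate pH 5.5 with 5 mM EDTA, 200 mM NaCl and 0.005% Brij35. IC50 values were converted to Ki with the Cheng-Prusoff equation. Values are the average of two measurements, each done in duplicate.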

Procathepsin L = Procathepsin L (Homo sapiens, UniProt P07711); test: Inhibition of human CatL using Cbz-Phe-Arg-AMC as substrate measured over 30 mins by fluorimetric method
Chain of Procathepsin L (P07711 whole entry): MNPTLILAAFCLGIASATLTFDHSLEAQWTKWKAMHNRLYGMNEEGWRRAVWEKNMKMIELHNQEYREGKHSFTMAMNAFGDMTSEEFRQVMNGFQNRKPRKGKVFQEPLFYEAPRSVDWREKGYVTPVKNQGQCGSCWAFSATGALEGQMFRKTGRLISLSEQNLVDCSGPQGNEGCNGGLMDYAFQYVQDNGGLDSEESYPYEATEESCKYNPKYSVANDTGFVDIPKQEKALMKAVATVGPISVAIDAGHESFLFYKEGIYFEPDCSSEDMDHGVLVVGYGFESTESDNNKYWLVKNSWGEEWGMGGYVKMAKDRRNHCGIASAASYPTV
How it was run: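 Human cathepsin L in a fluorimetric assay in 50 mM Tris pH 6.5, 5 mM EDTA, 200 mM NaCl, 0.005% Brij35 at 25 °C. Ki was calculated from IC50 by Cheng-Prusoff. Value is the average of two measurements, each in duplicate.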

[3] = Selectivity index, ratio of Ki for human CatL to Ki for Trypanosoma brucei rhodesiense rhodesain
How it was run: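 Ki(hCatL)/Ki(RD). Fluorimetric assays at 25 °C: RD in 50 mM sodium acetate pH 5.5; hCatL in 50 mM Tris pH 6.5; both buffers with 5 mM EDTA, 200 mM NaCl, 0.005% Brij35. Ki derived from IC50 by Cheng-Prusoff. Each value is the mean of two measurements, each done in duplicate.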

[4] = system: Trypanosoma brucei rhodesiense; test: Antitrypanosomal activity against bloodstream form of Trypanosoma brucei rhodesiense STIB 900 assessed as parasite growth inhibition after 72 hrs by Alamar blue assay; format: functional; details: STIB 900, 72 h
How it was run: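 Standard 72 h growth-inhibition assay with STIB 900 bloodstream trypomastigotes and Alamar Blue read-out. Value is the mean of at least 2 measurements.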

L6 = test: Cytotoxicity against rat L6 cells after 72 hrs by Alamar blue assay; format: cell-based; details: L6, 72 h
How it was run: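 Rat skeletal myoblast L6 cells in an Alamar Blue growth-inhibition assay. Value is the mean of at least 2 measurements.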

[5] = Intrinsic clearance in human liver microsomes at 2 uM after 30 mins in presence of NADPH by LC-MS/MS method; format: ADME, microsome; details: read-out: CLH
[6] = Intrinsic clearance in mouse liver microsomes at 2 uM after 30 mins in presence of NADPH by LC-MS/MS method; format: ADME, microsome; details: read-out: CLH
[7] = Permeability of the compound after 15 hrs by PAMPA; format: physicochemical; details: read-out: permeability
Cytochrome P450 3A4 = Cytochrome P450 3A4 (Homo sapiens, UniProt P08684); test: Inhibition of CYP3A4 in human liver microsomes using DBF as substrate by fluorescence assay; format: ADME
Chain of Cytochrome P450 3A4 (P08684 whole entry): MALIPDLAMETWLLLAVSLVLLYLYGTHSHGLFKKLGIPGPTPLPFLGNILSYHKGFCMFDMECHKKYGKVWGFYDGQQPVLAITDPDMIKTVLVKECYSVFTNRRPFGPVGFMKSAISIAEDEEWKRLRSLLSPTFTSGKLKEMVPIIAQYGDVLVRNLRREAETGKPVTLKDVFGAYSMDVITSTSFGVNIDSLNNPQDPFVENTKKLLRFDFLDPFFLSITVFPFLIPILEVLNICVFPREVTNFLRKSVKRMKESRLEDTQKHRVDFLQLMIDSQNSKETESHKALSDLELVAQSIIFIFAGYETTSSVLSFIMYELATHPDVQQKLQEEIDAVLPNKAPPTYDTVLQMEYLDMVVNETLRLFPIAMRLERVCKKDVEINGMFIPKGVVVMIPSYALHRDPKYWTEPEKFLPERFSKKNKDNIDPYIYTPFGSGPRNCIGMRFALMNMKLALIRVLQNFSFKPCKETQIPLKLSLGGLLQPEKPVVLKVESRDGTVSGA
How it was run: (§1)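 Human liver microsomes with CYP-selective substrate metabolism reactions for 2C9, 2D6 and 3A4.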

Cytochrome P450 2D6 = Cytochrome P450 2D6 (Homo sapiens, UniProt P10635); test: Inhibition of CYP2D6 in human liver microsomes using AMMC as substrate by fluorescence assay; format: ADME; how it was run: as §1
Chain of Cytochrome P450 2D6 (P10635 whole entry): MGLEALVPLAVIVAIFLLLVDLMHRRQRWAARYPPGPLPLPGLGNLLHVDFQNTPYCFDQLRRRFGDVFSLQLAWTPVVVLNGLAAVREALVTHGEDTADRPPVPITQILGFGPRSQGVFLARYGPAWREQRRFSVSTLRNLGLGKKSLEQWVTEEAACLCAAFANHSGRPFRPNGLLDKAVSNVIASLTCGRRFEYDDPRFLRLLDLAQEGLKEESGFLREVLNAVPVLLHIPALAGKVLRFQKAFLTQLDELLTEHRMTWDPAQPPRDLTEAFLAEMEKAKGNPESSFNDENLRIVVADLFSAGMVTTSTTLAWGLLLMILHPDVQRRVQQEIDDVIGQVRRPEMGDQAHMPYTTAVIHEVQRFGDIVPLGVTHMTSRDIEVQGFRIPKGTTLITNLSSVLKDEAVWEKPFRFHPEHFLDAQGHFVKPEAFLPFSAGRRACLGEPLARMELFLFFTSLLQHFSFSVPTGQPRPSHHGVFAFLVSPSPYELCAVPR

Cytochrome P450 2C9 = Cytochrome P450 2C9 (Homo sapiens, UniProt P11712); test: Inhibition of CYP2C9 in human liver microsomes using MFC as substrate by fluorescence assay; format: ADME; how it was run: as §1
Chain of Cytochrome P450 2C9 (P11712 whole entry): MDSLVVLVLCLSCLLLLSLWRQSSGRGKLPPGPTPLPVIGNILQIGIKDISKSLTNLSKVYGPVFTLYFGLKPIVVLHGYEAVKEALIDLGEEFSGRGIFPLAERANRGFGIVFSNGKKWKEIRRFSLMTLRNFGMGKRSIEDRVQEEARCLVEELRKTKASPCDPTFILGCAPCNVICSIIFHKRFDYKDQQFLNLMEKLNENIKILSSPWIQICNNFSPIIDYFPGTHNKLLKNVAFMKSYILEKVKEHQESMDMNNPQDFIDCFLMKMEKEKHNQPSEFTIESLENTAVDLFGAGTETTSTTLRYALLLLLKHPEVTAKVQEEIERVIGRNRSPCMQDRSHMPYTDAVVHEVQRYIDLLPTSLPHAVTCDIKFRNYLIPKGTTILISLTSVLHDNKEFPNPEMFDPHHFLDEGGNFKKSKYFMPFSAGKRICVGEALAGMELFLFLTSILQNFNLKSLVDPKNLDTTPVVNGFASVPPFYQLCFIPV

[8] = Half life in C57BL/6J mouse at 1.5 mg/kg, iv as bolus dose by LC-MS/MS analysis; format: ADME, organism-based; details: in vivo
How it was run: (§2)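 Mice given single i.v. dose in N-methylpyrrolidinone / 40% (v/v) aqueous hydroxypropyl-γ-cyclodextrin (30/70 v/v). Blood into K₂EDTA at 5 min, 15 min, 30 min, 1, 2, 4, 8 h, sublingually or by terminal cardiac puncture under isoflurane. Plasma spun at 3000 × g, 5 min, 4 °C, stored at -20 °C. Plasma levels by LC–MS/MS; parameters by non-compartmental analysis.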

[9] = Clearance in C57BL/6J mouse at 1.5 mg/kg, iv as bolus dose by LC-MS/MS analysis; format: ADME, organism-based; details: in vivo; how it was run: as §2
[10] = Volume of distribution at steady state in C57BL/6J mouse at 1.5 mg/kg, iv as bolus dose by LC-MS/MS analysis; format: ADME, organism-based; details: in vivo, read-out: Vdss; how it was run: as §2
[11] = Unbound fraction in human plasma; format: ADME, cell-free
[12] = system: Trypanosoma brucei rhodesiense; test: Antitrypanosomal activity against bloodstream form of Trypanosoma brucei rhodesiense STIB 900 infected in NMRI mouse assessed as reduction of parasitemia at 50 mg/kg, po administered for 3 consecutive days starting 1 day post infection measured at 24 hrs post last dose relative to control; format: functional; design: scale not given: the % may be the effect or the level left
How it was run: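 Female mice infected with STIB900 were dosed orally at 50 mg/kg/day on three consecutive days, starting 1 day post-infection. Compound was in 100% DMSO diluted 10-fold in distilled water, given at 0.1 mL/10 g. Tail-blood parasitaemia was measured 24 h after the last dose versus 4 untreated infected controls. Values are means of 2 mice.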

[13] = system: Trypanosoma brucei rhodesiense; test: Antitrypanosomal activity against bloodstream form of Trypanosoma brucei rhodesiense STIB 900 assessed as parasite growth inhibition after 2 hrs by Alamar blue assay; format: functional; details: STIB 900, 2 h
How it was run: (§3)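 Bloodstream STIB 900 trypomastigotes, 1x10⁴ per well, exposed to eleven 3-fold serial dilutions at 37 °C/5% CO₂ for the stated pulse time. Parasites were then pelleted and washed four times, and an aliquot was regrown 72 h drug-free in triplicate plates. Resazurin was added for 2–4 h, fluorescence read at ex 536/em 588 nm, and IC50 taken by linear regression of sigmoidal curves. Melarsoprol served as control.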

[14] = system: Trypanosoma brucei rhodesiense; test: Antitrypanosomal activity against bloodstream form of Trypanosoma brucei rhodesiense STIB 900 assessed as parasite growth inhibition after 6 hrs by Alamar blue assay; format: functional; details: STIB 900, 6 h; how it was run: as §3
[15] = system: Trypanosoma brucei rhodesiense; test: Antitrypanosomal activity against bloodstream form of Trypanosoma brucei rhodesiense STIB 900 assessed as parasite growth inhibition after 16 hrs by Alamar blue assay; format: functional; details: STIB 900, 16 h; how it was run: as §3
[16] = system: Trypanosoma brucei rhodesiense; test: Antitrypanosomal activity against bloodstream form of Trypanosoma brucei rhodesiense STIB 900 assessed as parasite growth inhibition after 24 hrs by Alamar blue assay; format: functional; details: STIB 900, 24 h; how it was run: as §3
[17] = system: Trypanosoma brucei rhodesiense; test: Antitrypanosomal activity against bloodstream form of Trypanosoma brucei rhodesiense STIB 900 assessed as parasite growth inhibition after 48 hrs by Alamar blue assay; format: functional; details: STIB 900, 48 h; how it was run: as §3
[18] = Selectivity index, ratio of IC50 for rat L6 cells to IC50 for bloodstream form of Trypanosoma brucei rhodesiense STIB 900; format: toxicity; details: read-out: Ratio IC50
How it was run: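 Ratio of L-6 rat skeletal myoblast IC50 to T. b. rhodesiense STIB 900 bloodstream trypomastigote IC50, both from Alamar Blue growth-inhibition assays. Each IC50 is the mean of at least 2 measurements.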

[19] = Half life in C57BL/6J mouse at 0.8 mg/kg, iv as bolus dose by LC-MS/MS analysis; format: ADME, organism-based; details: in vivo
How it was run: (§4)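 Mice received intravenous compound in N-methylpyrrolidinone / 40% aqueous hydroxypropyl-γ-cyclodextrin (30/70). Blood was drawn into K₂EDTA at 5 min, 15 min, 30 min, 1, 2, 4 and 8 h, and plasma was separated at 3000 × g for 5 min at 4 °C and stored at -20 °C. Plasma levels were measured by LC–MS/MS, and parameters derived by non-compartmental analysis.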

[20] = Clearance in C57BL/6J mouse at 0.8 mg/kg, iv as bolus dose by LC-MS/MS analysis; format: ADME, organism-based; details: in vivo; how it was run: as §4
[21] = Volume of distribution at steady state in C57BL/6J mouse at 0.8 mg/kg, iv as bolus dose by LC-MS/MS analysis; format: ADME, organism-based; details: in vivo, read-out: Vdss; how it was run: as §4

Row | Structure (SMILES) | logD at 100 µM [1] | solubility [2] | Ki (Rhodesain) | Ki (Procathepsin L) | Ratio Ki [3] | IC50 [4] | IC50 (L6) | microsomal CLint at 2 µM [5] | microsomal CLint at 2 µM [6] | Papp at 15 h [7] | IC50 (Cytochrome P450 3A4) | IC50 (Cytochrome P450 2D6) | IC50 (Cytochrome P450 2C9) | half-life [8] | clearance [9] | Vd [10] | fraction unbound [11] | Activity [12] | selectivity ratio [18] | also measured
1 | Cn1ncc(C(=O)N[C@@H](Cc2ccc(OC(F)(F)F)c(Cl)c2)C(=O)NC2(C#N)CC2)n1 | 3.09 | 53 µg/mL (≈ 116 µM) | 23 nM | 15 nM | 0.7 | 40 nM | > 10000 nM | < 10 µL/min/mg | < 10 µL/min/mg | 0.12 ×10⁻⁶ cm/s | > 50000 nM | 6000 nM | > 50000 nM | 1.52 h | 22.8 mL/min/kg | 2.7 L/kg | 0.226 | 53.6% |  | 
2 | N#CC1(NC(=O)[C@H](Cc2ccc(OC(F)(F)F)c(Cl)c2)NC(=O)c2cnn(-c3cccnc3)n2)CC1 | 3.7 | 4.2 µg/mL (≈ 8.08 µM) | 36 nM | 353 nM | 10 | 1 nM | > 10000 nM | < 10 µL/min/mg | 11 µL/min/mg | 0.447 ×10⁻⁶ cm/s | 8000 nM | 2000 nM | 7000 nM | 0.94 h | 22.6 mL/min/kg | 0.8 L/kg | 0.0395 |  |  | 
3 | N#CC1(NC(=O)[C@H](Cc2ccc(OC(F)(F)F)c(Cl)c2)NC(=O)c2cnn(-c3ccccc3)n2)CC1 |  | < 0.3 µg/mL | 2.9 nM | 81.7 nM | 28 | 5 nM | 17900 nM |  |  |  |  |  |  |  |  |  |  |  | 3580 | IC50 [13]: > 1000 nM; IC50 [14]: > 1000 nM; IC50 [15]: > 1000 nM; IC50 [16]: 556 nM; IC50 [17]: 462 nM
4 | N#CC1(NC(=O)[C@H](Cc2ccc(OC(F)(F)F)c(Cl)c2)NC(=O)c2cnn(-c3ccc(F)nc3)n2)CC1 |  | 0.5 µg/mL (≈ 0.93 µM) | 14 nM | 143 nM | 10 | 6 nM | 6990 nM | < 10 µL/min/mg | < 10 µL/min/mg | 0.291 ×10⁻⁶ cm/s | 47000 nM | 1000 nM | 11000 nM |  |  |  | 0.0148 | 40.8% | 1170 | half-life [19]: 1.42 h; clearance [20]: 10.2 mL/min/kg; Vd [21]: 1.2 L/kg
